High-throughput results deposited in PubChem by The Scripps Research Institute Molecular Screening Center.
FXN GAA850 act: increases GAA850 frataxin promoter reporter activity | activation, % at 6 µM | HEK293 lucGAA850 FXN promoter luciferase reporter, 24 h; percent of 10 µM SAHA response | 360,000 compounds, 0.56% hits;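 active = activation above the average of all compounds screened plus 3 SD, cutoff fixed separately per campaign, cut at about 7.5% in these data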
proCasp7 act: activates human procaspase-7, counter-screen for procaspase-3 activators; P55210; recombinant procaspase-7, Ac-DEVD-pNA absorbance 405 nm; D23A/D198A/D206A triple mutant, cannot self-cleave; scale: DMSO 0, 5 µM enzyme 100; activation, % at 8.5 µM; 330,000 compounds, 0.093% hits; AID 463210;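 active = percent activation above the screen-wide mean plus 3 SD, cut at about 25% in these data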
Target sequence (P55210 whole entry D23A/D198A/D206A): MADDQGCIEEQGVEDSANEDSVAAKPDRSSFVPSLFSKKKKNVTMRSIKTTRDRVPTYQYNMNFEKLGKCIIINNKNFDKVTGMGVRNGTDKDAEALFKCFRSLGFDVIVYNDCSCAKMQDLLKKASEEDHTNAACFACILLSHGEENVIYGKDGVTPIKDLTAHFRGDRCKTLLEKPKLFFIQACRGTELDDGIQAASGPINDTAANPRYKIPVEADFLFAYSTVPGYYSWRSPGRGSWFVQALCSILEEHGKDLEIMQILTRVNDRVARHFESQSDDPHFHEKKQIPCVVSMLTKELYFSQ
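Assay system: Uncleavable procaspase-7 mutant enzyme / Input: 2 µM procaspase-7 mutant as dispensed / Dosing: single nominal 8.5 µM compound dose, 0.8% DMSO final / Timing: 1 h enzyme–compound preincubation and 2 h substrate reaction, both 25 °C / Detection: p-Nitroaniline absorbance at 405 nm, read at 0 and 120 min / Replication: singlicate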
procasp3 activ: procaspase-3 (human) activation; 330,000 compounds, 0.11% hits; recombinant procaspase-3 D3A, Ac-DEVD-pNA absorbance 405 nm; P42574; activation, % at 8.5 µM;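 active = activation above the mean of all tested compounds plus 3 SD, cut at about 21% in these data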
Target sequence (P42574 whole entry D9A/D28A/D175A): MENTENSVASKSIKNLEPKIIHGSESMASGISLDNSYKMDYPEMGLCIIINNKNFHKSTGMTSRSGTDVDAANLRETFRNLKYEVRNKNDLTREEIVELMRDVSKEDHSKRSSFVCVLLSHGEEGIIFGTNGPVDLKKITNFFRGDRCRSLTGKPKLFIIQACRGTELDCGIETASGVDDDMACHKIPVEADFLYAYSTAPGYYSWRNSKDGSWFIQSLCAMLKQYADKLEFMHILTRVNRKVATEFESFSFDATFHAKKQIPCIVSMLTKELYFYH
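Technique: 405 nm absorbance of p-nitroaniline, reads at 0 and 120 min; Test system: Procaspase-3 D3A mutant; Incubation: 1 h enzyme-compound preincubation, then 2 h substrate reaction, 25 °C; Repeats: singlicate, each compound tested once; Benchmarks: low control DMSO wells, high control DMSO plus 5 µM PC-3 D3A.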
GAA30 FXN cntr: activates GAA30 frataxin promoter, counter-screen for GAA850 activators; shares compounds with FXN GAA850 act; HEK293 lucGAA30 FXN promoter luciferase, 24 h; DMSO = 0%, 5 µM ipriflavone = 100%; activation, % at 6 µM; 1,900 compounds, 66% hits; AID 588350;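 active = mean activation above the mean of solvent-only control wells plus 3 SD, cut at about 22% in these data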;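 also: counterscreen of GAA850 promoter hits where activity marks nonselective or luminescence artifacts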
FXN GAA850 conf: confirmation of GAA850 frataxin (FXN) promoter activators | activation, % at 6 µM | 1,900 compounds, 86% hits | AID 588351 | shares compounds with FXN GAA850 act | HEK293 lucGAA850 FXN promoter luciferase reporter, 24 h; 100% = activation by SAHA;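 active = mean activation above a set limit taken from the primary screen, cut at about 8% in these data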
Each line names hits and unclear results; the compound was inactive in the other large screens (follow-up assays come after a bar, where shown). Only some compounds are listed: those with a hit (about 0.7% of all), similar ones and a draw of the others.

CON(C)S(=O)(=O)c1cccc(C(=O)N(CC(=O)Nc2ccccc2C(F)(F)F)Cc2ccco2)c1	none
O=C(NC1CCCCCC1)C1CCCN(c2ncccn2)C1 (stereo unspecified)	none
COc1ccc(CNC(=O)c2ccc(Cn3cc(Cl)cn3)o2)cc1	none
COc1ccc(CC(N)c2csc(NC(=O)Nc3ccccc3C(C)C)n2)cc1 (stereo unspecified)	none (no result: proCasp7 act, procasp3 activ)
CCC1(c2ccccc2)NC(=O)N(CC(=O)N(C)Cc2c(F)cccc2Cl)C1=O (stereo unspecified)	none
CC(O)C(O)C(O)C(O)/C=N/NC(=O)c1ccccc1 (stereo unspecified)	FXN GAA850 act 7.7 | GAA30 FXN cntr 23 | FXN GAA850 conf inactive
COc1ccc(-c2nnc(N(C)C(=O)c3ccno3)s2)cc1	FXN GAA850 act 11.9 | GAA30 FXN cntr 99.3 | FXN GAA850 conf 29.9
Cc1ccc(C)c(N2N=C(C(=O)Nc3cccnc3)CCC2=O)c1	none
CC(C)c1nc2sc3c(NCc4ccccc4)ncnc3c2c2c1COC(C)(C)C2	none
C/C(=N\NC(=O)COc1ccc(C(C)(C)C)cc1)c1cc2ccccc2o1	FXN GAA850 act 9.5 | GAA30 FXN cntr 105 | FXN GAA850 conf 39
CCOC(=O)CCCCCC(=O)Nc1ccc2c(c1)C(=O)N([C@@H](C)CO)C[C@@H](C)[C@H](CN(C)C(=O)c1ccncc1)OCCCC[C@H](C)O2	none (no result: proCasp7 act, procasp3 activ)
Nc1nc(Nc2ccccc2)nc(N2CCCC2)c1[N+](=O)[O-]	FXN GAA850 act 11 | GAA30 FXN cntr 75 | FXN GAA850 conf 39
CCOC(=O)c1c(-c2cccs2)csc1NC(=O)CC(C)C	none
COc1ccc(CCNC(=O)CSc2ccc3nnc(CCNC(=O)c4ccccc4)n3n2)cc1OC	none
CCN(CC)S(=O)(=O)c1ccc2c(c1)N(CC(=O)N1CCC(C(N)=O)CC1)C(=O)CO2	none
COC(=O)[C@@]1(C)[C@H]2C(=O)N(Cc3ccccc3)C(=O)[C@H]2[C@H]2CN=C(SCc3ccccc3)N21	FXN GAA850 act 16 | GAA30 FXN cntr 33 | FXN GAA850 conf 16
O=C(N/N=C/c1ccccc1OC(=O)c1ccc2c(c1)OCO2)c1cccc(F)c1	none
COc1ccc(C(=O)/C=C/c2ccccc2OC)c(OC(=O)c2ccc([N+](=O)[O-])cc2)c1	none
Cc1ccc(C)c(-n2cc(CNCCCn3cccn3)c(-c3ccccc3)n2)c1	FXN GAA850 act 11 | GAA30 FXN cntr inactive | FXN GAA850 conf inactive
Cc1ccc(-n2c(=O)cc(N3CC(C)OC(C)C3)[nH]c2=O)cc1 (stereo unspecified)	none
O=C(COC(=O)c1ccc(OC(F)(F)F)cc1)NCCN1C(=O)CSC1=O	none
O=[N+]([O-])c1ccc(-c2cn3ccccc3n2)cc1	FXN GAA850 act 9.2 | GAA30 FXN cntr 107.6 | FXN GAA850 conf 50.3
O=C(CN1CCN(CC(=O)Nc2cccc(F)c2)CC1)Nc1ccc(-c2ccccc2)cc1	none
Oc1ccc(-c2cn3ccccc3n2)cc1O	FXN GAA850 act 8.9 | GAA30 FXN cntr 109.3 | FXN GAA850 conf 33.4
Oc1ccc(/C=N\Nc2nncc(-c3ccccc3)n2)cc1	FXN GAA850 act 8.7 | GAA30 FXN cntr 40.0 | FXN GAA850 conf 18.5
O=C1CN(C(=O)C2CCC(=O)N(CCc3ccc(Cl)cc3)C2)CCN1 (stereo unspecified)	none
COC(=O)c1ccc(C(=O)OC)c(NC(=S)N2CCCC(CO)C2)c1 (stereo unspecified)	none
COc1cccc(C(=O)Oc2ccccc2/C=C\C(=O)c2cc3ccccc3o2)c1	FXN GAA850 act 7.8 (no result: proCasp7 act, procasp3 activ) | GAA30 FXN cntr 95.2 | FXN GAA850 conf 45.3
Cc1cc(C)nc(SCc2csc(-c3ccccc3)n2)n1	FXN GAA850 act 7.9 | GAA30 FXN cntr 115 | FXN GAA850 conf 40
COc1cc2c(cc1OC)/C(=C/C(=O)c1ccc([N+](=O)[O-])c(C)c1)NCC2	none (no result: proCasp7 act, procasp3 activ)
Cc1cc(C)c2oc(C(=O)N3CCN(Cc4ccccc4)CC3)cc(=O)c2c1	none
Cc1ccc(OCC(=O)NNC(=O)CCc2ccccc2)c(Br)c1	none
O=C(C[C@@H]1C/C=C\C[C@@H](Cc2ccc(F)cc2)C(=O)OC[C@@H]2CCCN2C1=O)NCCO	none
Cc1cccc(-n2ncc3c(NCCCN4CCCC4=O)ncnc32)c1	none
c1ccc(CSc2ncn[nH]2)nc1	none
O=C(NCCN1CCOCC1)NC1(C(F)(F)F)Oc2ccc(Cl)cc2O1 (stereo unspecified)	FXN GAA850 act 15 | GAA30 FXN cntr 36 | FXN GAA850 conf 20
CC1CN(c2cc(=O)n(-c3ccccc3)c(=O)[nH]2)CC(C)O1 (stereo unspecified)	FXN GAA850 act 8.1 | GAA30 FXN cntr inactive | FXN GAA850 conf inactive
C=C1CC(Cn2cc(Br)c(=O)[nH]c2=O)(c2ccc(-c3ccccc3)cc2)OC1=O (stereo unspecified)	FXN GAA850 act 11 (no result: proCasp7 act, procasp3 activ) | GAA30 FXN cntr inactive | FXN GAA850 conf 52
NC(=O)N/N=C/c1ccccc1OC(=O)c1cc2ccccc2oc1=O	none
CN1N=C(C(=O)N=c2sc3ccccc3n2C)CCC1=O	none (no result: proCasp7 act, procasp3 activ)
Cc1c(C(=O)NCc2cccc(Cl)c2)sc(=O)n1Cc1cccc(F)c1	FXN GAA850 act 11.8 (no result: proCasp7 act, procasp3 activ) | GAA30 FXN cntr inactive | FXN GAA850 conf inactive
COc1ccc([C@@H]2[C@@H]3C(=O)N(C(C)(C)C)C(=O)[C@@H]3[C@]3(CC(C)C)C(=O)N(c4ccccc4)C(=O)N23)cc1	FXN GAA850 act 15 | GAA30 FXN cntr 40 | FXN GAA850 conf 18
CCOc1ccc(-c2cn3ccccc3n2)cc1[N+](=O)[O-]	FXN GAA850 act 9.2 | GAA30 FXN cntr 120.7 | FXN GAA850 conf 39.6
O=C(NCCN1CCOCC1)c1cc(Cl)ccc1Cl	none (no result: proCasp7 act, procasp3 activ)
CC(C)C[C@H](NC(=O)c1nc[nH]c1C(=O)N1CCN(C(=O)OC(C)(C)C)CC1)C(=O)OC(C)(C)C	none
O=Cc1coc2c(ccc3ccccc32)c1=O	none (no result: FXN GAA850 act)
CC[C@]1(C(=O)OC)[C@H]2C(=O)N(Cc3ccccc3)C(=O)[C@H]2[C@H]2CN=C(SCC3CC3)N21	FXN GAA850 act 17 | GAA30 FXN cntr 30 | FXN GAA850 conf 18
COCC(C)NC(=O)NC1(C(F)(F)F)Oc2ccc(Cl)cc2O1 (stereo unspecified)	FXN GAA850 act 10 | GAA30 FXN cntr inactive | FXN GAA850 conf 18
COc1ccc(Nc2nc(N)c([N+](=O)[O-])c(N3CCCC3)n2)cc1	none
CCN1C(=O)[C@H]2[C@H]3CN=C(SCc4ccc(C(=O)OC)cc4)N3[C@@](CC)(C(=O)OC)[C@H]2C1=O	none
COc1ccc(C2c3[nH]c4ccccc4c3C[C@H]3C(=O)N(c4ccccc4C(=O)N4CCC[C@H]4C(=O)O)C(=O)N23)cc1 (stereo partly specified)	none
CCN1C(=O)[C@H]2[C@H]3CN=C(SCc4ccc(C#N)cc4)N3[C@@](C)(C(=O)OC)[C@H]2C1=O	none
Cc1cc(C(=O)CSc2nnnn2C)c(C)n1-c1ccc2c(c1)OCCO2	none
COc1ccc(OCCCC(=O)Nc2ncn[nH]2)cc1	none
O=C(NC1CCN(C(=O)Nc2cccc(Cl)c2)CC1)c1ccco1	none
CC[C@]12c3[nH]c4ccccc4c3CCN1C(=O)C(CC(=O)NCCCn1ccnc1)C[C@@H]2C(=O)N1CCN(C(=O)c2ccco2)CC1 (stereo partly specified)	none
Cc1[nH]c2ccccc2c1/C=N/NC(N)=S	none
CCN(C[C@H]1N[C@@](CC)(C(=O)OC)[C@H]2C(=O)N(Cc3ccccc3)C(=O)[C@@H]12)C(C)=O	none
